The values below come from ChEMBL document CHEMBL1166008, “A new class of potential anti-tuberculosis agents: Synthesis and preliminary evaluation of novel acrylic acid ethyl ester derivatives” (Bioorg Med Chem, 2010).

The term MIC denotes the smallest concentration in the dilution series that meets the test's criterion for growth inhibition. Low readings indicate a more susceptible organism, high ones a less susceptible organism. By IC50 is commonly meant the concentration needed to halve the response being measured. A high value points to a need for much substance.

One assay deals with Staphylococcus aureus. The assay can be described thus: Antibacterial activity against Staphylococcus aureus ATCC 29213 after 18 to 24 hrs by microtiter plate method. In kind it is functional. A digest of the protocol: (§1)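 Broth microdilution MIC in cation-adjusted Mueller–Hinton broth. Cultures grown statically overnight on tryptic soy agar at 35 °C. Plates incubated 18–24 h at 35 °C and scored growth/no growth. Tetracycline control included.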

The test system of the next assay is Bacillus cereus. The assay can be described thus: Antibacterial activity against Bacillus cereus after 18 to 24 hrs by microtiter plate method. It is filed as functional. An outline of the steps:
as §1

The subject of assay [1] is Mycolicibacterium smegmatis. The assay can be described thus: Antimycobacterial activity against Mycobacterium smegmatis after 48 hrs by microtiter plate method. In kind it is functional. An outline of the steps: (§2)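 Broth microdilution MIC in Middlebrook 7H9 broth with 10% OADC. Mycobacterial cultures grown statically seven days in the same medium at 35 °C. Plates incubated 48 h at 35 °C and scored growth/no growth. Rifampin positive control.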

The subject of another assay is Escherichia coli. The assay can be described thus: Antibacterial activity against Escherichia coli ATCC 25922 after 18 to 24 hrs by microtiter plate method. In kind it is functional. A digest of the protocol:
as §1

In another assay the test system is Mycobacterium avium. The assay can be described thus: Antimycobacterial activity against Mycobacterium avium after 48 hrs by microtiter plate method. It is filed as functional. A digest of the protocol:
as §2

The subject of assay [2] is Mycolicibacterium fortuitum. The assay can be described thus: Antimycobacterial activity against Mycobacterium fortuitum after 48 hrs by microtiter plate method. In kind it is functional. A digest of the protocol: as §2
A further assay has as its system J774.A1. The assay can be described thus: Cytotoxicity against mouse J774A1 cells after 24 hrs by trypan blue exclusion assay. In kind it is cell-based. The following applies: J774.A1, 24 h. An outline of the steps:
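Murine J774A.1 monocytes seeded at 1 × 10^6/well in RPMI 1640. Next day, twofold dilutions of drug in PBS added. Following day, trypan blue added for 10 min, then dead (blue) and live cells counted in three fields per well. IC50 taken as concentration giving 50% dead cells.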

Assay [3] has as its system Mycobacterium intracellulare. The assay can be described thus: Antimycobacterial activity against Mycobacterium intracellular after 48 hrs by microtiter plate method. In kind it is functional. An outline of the steps: as §2
The subject of a further assay is Mycobacteroides chelonae. The assay can be described thus: Antimycobacterial activity against Mycobacterium chelonae after 48 hrs by microtiter plate method. In kind it is functional. A digest of the protocol: as §2
Assay [4] deals with Mycobacterium tuberculosis. Kind of assay: Antimycobacterial activity against Mycobacterium tuberculosis H37Rv after 48 hrs by green fluorescent protein-based assay. It is filed as functional. A digest of the protocol: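 M. tuberculosis H37Rv carrying high-copy pHIGH22 plasmid expressing GFP. Killing read as loss of GFP fluorescence. Isoniazid and rifampin positive controls.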

Another assay relates to Mycobacterium kansasii. Kind of assay: Antimycobacterial activity against Mycobacterium kansasii after 48 hrs by microtiter plate method. It is filed as functional. An outline of the steps: as §2

≈ marks a conversion by molar mass, not a printed value.

In the case of `CCOC(=O)/C=C\Sc1ccccc1C(C)C`, the MIC (with Staphylococcus aureus; against Bacillus cereus; in assay [1]; against Escherichia coli) was > 128 µg/mL in each case.

As for `CCOC(=O)/C=C\Oc1ccc(F)cc1`, the MIC (against Staphylococcus aureus; in the assay on Bacillus cereus; in assay [1]; against Escherichia coli) was > 128 µg/mL each time.

Consider `CCOC(=O)/C=C\Oc1ccccc1C`, for which the minimum inhibitory concentration (MIC) (against Staphylococcus aureus; against Bacillus cereus; in [1]; against Escherichia coli) was > 128 µg/mL throughout.

With `CCOC(=O)/C=C\Oc1cccnc1`, the MIC (against Staphylococcus aureus; in the assay on Bacillus cereus; in assay [1]; against Escherichia coli) was > 128 µg/mL in each case.

`CCOC(=O)/C=C\n1nnnc1SC`: the MIC against Staphylococcus aureus was > 128 µg/mL; in the assay on Bacillus cereus, > 128 µg/mL; in [1], 128 µg/mL (≈ 597 µM); with Escherichia coli, > 128 µg/mL.

For `CCOC(=O)/C=C\Sc1ccc2ccccc2c1`, the MIC against Staphylococcus aureus was 128 µg/mL (≈ 495 µM); against Bacillus cereus it was > 128 µg/mL; in [1] it was 64 µg/mL (≈ 248 µM); with Escherichia coli, > 128 µg/mL.

Regarding `CCOC(=O)/C=C\Sc1ccc(C(C)(C)C)cc1`, the minimal inhibitory concentration (MIC) in the assay on Mycobacterium avium is 64 µg/mL (≈ 242 µM); in [2], 4 µg/mL (≈ 15.1 µM); in the assay on Staphylococcus aureus, > 128 µg/mL; with Bacillus cereus, > 128 µg/mL; in [3], 128 µg/mL (≈ 484 µM); in [1], 16 µg/mL (≈ 60.5 µM). The minimum inhibitory concentration (MIC) against Mycobacteroides chelonae is 8 µg/mL (≈ 30.3 µM); against Escherichia coli it was > 128 µg/mL; in assay [4], 25 µg/mL (≈ 94.6 µM); against Mycobacterium kansasii it was 16 µg/mL (≈ 60.5 µM). Besides, the IC50 with J774.A1 was 150 µg/mL (≈ 567 µM).

As for `CCOC(=O)/C=C\Sc1nc2ccccc2s1`, the minimal inhibitory concentration (MIC) against Mycobacterium avium was 64 µg/mL (≈ 241 µM); in assay [2] it was 16 µg/mL (≈ 60.3 µM); with Staphylococcus aureus, > 128 µg/mL; in the assay on Bacillus cereus it was > 128 µg/mL; in assay [3] it was 16 µg/mL (≈ 60.3 µM); in [1] it was 32 µg/mL (≈ 121 µM). Further, the minimal inhibitory concentration (MIC) in the assay on Mycobacteroides chelonae was 8 µg/mL (≈ 30.1 µM); in the assay on Escherichia coli, > 128 µg/mL; in assay [4], 25 µg/mL (≈ 94.2 µM); against Mycobacterium kansasii, 8 µg/mL (≈ 30.1 µM). Moreover, the IC50 with J774.A1 came out at 200 µg/mL (≈ 754 µM).

As for `CCOC(=O)/C=C\Oc1cc(OC)cc(OC)c1`, the MIC is > 128 µg/mL with Staphylococcus aureus, > 128 µg/mL against Bacillus cereus, 128 µg/mL (≈ 507 µM) in assay [1] and > 128 µg/mL against Escherichia coli.

Turning to `CCOC(=O)/C=C\Oc1ccc(C(C)(C)C)cc1`, the minimal inhibitory concentration (MIC) was > 128 µg/mL in the assay on Staphylococcus aureus, > 128 µg/mL with Bacillus cereus, 128 µg/mL (≈ 515 µM) in assay [1] and > 128 µg/mL in the assay on Escherichia coli.

On to `CCOC(=O)/C=C\Oc1cccc(F)c1`, for which the MIC (against Staphylococcus aureus; against Bacillus cereus; in [1]; with Escherichia coli) was > 128 µg/mL in each case.

With `CCOC(=O)/C=C\Oc1cccc([N+](=O)[O-])c1`, the MIC with Staphylococcus aureus is 64 µg/mL (≈ 270 µM); with Bacillus cereus, > 128 µg/mL; in assay [1] it was 64 µg/mL (≈ 270 µM); with Escherichia coli, > 128 µg/mL.

As to `CCOC(=O)/C=C\n1nnc2ccccc21`, the minimal inhibitory concentration (MIC) (with Staphylococcus aureus; in the assay with Bacillus cereus; in assay [1]; in the assay on Escherichia coli) was > 128 µg/mL throughout.

Turning to `CCOC(=O)/C=C\Sc1ncccn1`, the MIC in the assay on Staphylococcus aureus was > 128 µg/mL; with Bacillus cereus, > 128 µg/mL; in [1] it was 64 µg/mL (≈ 304 µM); with Escherichia coli it was > 128 µg/mL.

As for `CCOC(=O)/C=C\Sc1ccccc1C(=O)OC`, the MIC is > 128 µg/mL with Staphylococcus aureus, > 128 µg/mL in the assay on Bacillus cereus, 64 µg/mL (≈ 240 µM) in [1] and > 128 µg/mL in the assay with Escherichia coli.

For the compound `CCOC(=O)/C=C\Sc1cccc2ccccc12`, the MIC with Staphylococcus aureus was > 128 µg/mL; in the assay on Bacillus cereus, > 128 µg/mL; in [1], 128 µg/mL (≈ 495 µM); in the assay with Escherichia coli, > 128 µg/mL.

For `CCOC(=O)/C=C\n1ncc2ccccc21`, the MIC (in the assay with Staphylococcus aureus; with Bacillus cereus; in assay [1]; against Escherichia coli) was > 128 µg/mL each time.

Consider `CCOC(=O)/C=C\Oc1ccccc1C(=O)OC`, for which the MIC (in the assay with Staphylococcus aureus; in the assay on Bacillus cereus; in assay [1]; against Escherichia coli) was > 128 µg/mL each time.

As for `CCOC(=O)/C=C\Oc1cccc2ccccc12`, the MIC is > 128 µg/mL with Staphylococcus aureus, > 128 µg/mL against Bacillus cereus, 64 µg/mL (≈ 264 µM) in assay [1] and > 128 µg/mL in the assay on Escherichia coli.

As for `CCOC(=O)/C=C\Oc1ccc2ccccc2c1`, the MIC in the assay with Staphylococcus aureus is > 128 µg/mL; in the assay on Bacillus cereus, > 128 µg/mL; in [1] it was 128 µg/mL (≈ 528 µM); in the assay with Escherichia coli, > 128 µg/mL.

As to `CCOC(=O)/C=C\Oc1nc2ccccc2s1`, the MIC was > 128 µg/mL against Staphylococcus aureus, > 128 µg/mL against Bacillus cereus, 128 µg/mL (≈ 513 µM) in [1] and > 128 µg/mL against Escherichia coli.

In the case of `CCOC(=O)/C=C\Sc1ccc(O)cc1`, the MIC is 128 µg/mL (≈ 571 µM) with Staphylococcus aureus, 128 µg/mL (≈ 571 µM) in the assay on Bacillus cereus, 64 µg/mL (≈ 285 µM) in assay [1] and > 128 µg/mL against Escherichia coli.

With `CCOC(=O)/C=C\Sc1cccs1`, the minimal inhibitory concentration (MIC) against Staphylococcus aureus is > 128 µg/mL; against Bacillus cereus, > 128 µg/mL; in assay [1], 128 µg/mL (≈ 597 µM); against Escherichia coli it was > 128 µg/mL.

On to `CCOC(=O)/C=C\SC1CCCCC1`, for which the MIC (against Staphylococcus aureus; against Bacillus cereus; in [1]; against Escherichia coli) was > 128 µg/mL each time.

For `CCOC(=O)/C=C\n1ccc2ccccc21`, the minimum inhibitory concentration (MIC) (against Staphylococcus aureus; in the assay on Bacillus cereus; in assay [1]; with Escherichia coli) was > 128 µg/mL throughout.

Take `CCOC(=O)/C=C\Sc1ccccn1`: the MIC is > 128 µg/mL against Staphylococcus aureus, > 128 µg/mL against Bacillus cereus, 128 µg/mL (≈ 612 µM) in assay [1] and > 128 µg/mL in the assay on Escherichia coli.

Turning to `CCOC(=O)/C=C\n1ccnc1`, the minimal inhibitory concentration (MIC) (in the assay on Staphylococcus aureus; in the assay with Bacillus cereus; in [1]; in the assay on Escherichia coli) was > 128 µg/mL in each case.

With `CCOC(=O)/C=C\Oc1ccc(C(N)=O)cc1`, the MIC (in the assay on Staphylococcus aureus; against Bacillus cereus; in assay [1]; with Escherichia coli) was > 128 µg/mL in each case.

For the compound `CCOC(=O)/C=C\n1cccn1`, the minimum inhibitory concentration (MIC) (with Staphylococcus aureus; in the assay with Bacillus cereus; in [1]; against Escherichia coli) was > 128 µg/mL each time.

Consider `CCOC(=O)/C=C\Oc1ccccc1C(C)C`, for which the MIC (against Staphylococcus aureus; in the assay with Bacillus cereus; in assay [1]; against Escherichia coli) was > 128 µg/mL throughout.

For `CCOC(=O)/C=C\Oc1ccsc1C(=O)OC`, the minimum inhibitory concentration (MIC) (in the assay with Staphylococcus aureus; with Bacillus cereus; in assay [1]; against Escherichia coli) was > 128 µg/mL each time.

For the compound `NNC(=O)c1ccncc1` [ISONIAZID], in assay [4], the minimum inhibitory concentration (MIC) was determined as 0.25 µg/mL (≈ 1.82 µM).

In the case of `N#Cc1cccc(/C=C/SC2=NCCS2)c1` [PHENOTHIOSTYRENE], the MIC was > 128 µg/mL against Staphylococcus aureus, > 128 µg/mL with Bacillus cereus, 64 µg/mL (≈ 260 µM) in [1] and > 128 µg/mL in the assay on Escherichia coli.

As to `CO[C@H]1/C=C/O[C@@]2(C)Oc3c(C)c(O)c4c(O)c(c(/C=N/N5CCN(C)CC5)c(O)c4c3C2=O)NC(=O)/C(C)=C\C=C\[C@H](C)[C@H](O)[C@@H](C)[C@@H](O)[C@@H](C)[C@H](OC(C)=O)[C@@H]1C` [RIFAMPIN], the MIC in assay [1] is 64 µg/mL (≈ 77.8 µM); in [4], < 0.03 µg/mL.
